# Experimental data pooled from the literature.
# Lines come from different studies, so protocols differ.
# Observed: cell growth or viability
Compound,cell line,method,time,IC50
COC(=O)CN=c1scc(-c2ccccc2)n1-c1ccccc1OC,PANC-03-27,MTT,72 h,13.5 µM
CC(=O)c1ccc(-c2ccc3oc(C(=O)c4cc(O)c(O)c(O)c4)cc3c2)cc1,HEK-293T,ATP luminescence,72 h,1.3 mg/L
C=CCNC1=C2C[C@@H](C)C[C@H](OC)[C@H](O)[C@@H](C)/C=C(\C)[C@H](OC(N)=O)[C@@H](OC)/C=C\C=C(/C)C(=O)NC(=CC1=O)C2=O,A-431,MTT,,0.067 µM
COc1ccc(C[C]2([Ti+2][C]3(Cc4ccc(OC)cc4)C=CC=C3)C=CC=C2)cc1.[Cl-].[Cl-],HEK-293T,XTT,72 h,> 200 µM
COc1cc([C@@H]2c3cc4c(cc3[C@@H](O[C@@H]3O[C@@H]5CO[C@@H](C)O[C@H]5[C@H](O)[C@H]3O)[C@H]3COC(=O)[C@H]23)OCO4)cc(OC)c1O,CCD-18Co,MTS,48 h,43.7 µM
COc1cc(N2CCC(N3CCN(C)CC3)CC2)ccc1Nc1ncc(Cl)c(Nc2ccccc2S(=O)(=O)C(C)C)n1,human Myoblast,,72 h,0.45 µM
CC(C)C[C@H](NC(=O)[C@H](Cc1ccccc1)NC(=O)c1cnccn1)B(O)O,M-07e,ATP luminescence,,0.0053 µM
COC(=O)CN=c1scc(-c2ccccc2)n1-c1ccccc1C,PANC-03-27,MTT,72 h,> 100 µM
COc1cc(Nc2nccc(-c3cnn4nc(OC)ccc34)n2)cc(C(F)(F)F)c1,M-07e,ATP luminescence,,0.11 µM
O=C(CNC(=O)c1cccc2ccccc12)Nc1ccccc1Oc1cccc(O)c1,SK-N-AS,,,0.192 µM
CCN(c1nc(N)c(C(=O)N=C(N)N)nc1Cl)C(C)C,A-431,MTT,3 h,160 µM
COc1cc([C@@H]2c3cc4c(cc3[C@@H](O[C@@H]3O[C@@H]5CO[C@@H](C)O[C@H]5[C@H](O)[C@H]3O)[C@H]3COC(=O)[C@H]23)OCO4)cc(OC)c1O,CCD-18Co,MTS,72 h,42.2 µM
COc1cc2c(Oc3ccc(NC(=O)C4(C(=O)Nc5ccc(F)cc5)CC4)cc3F)ccnc2cc1OCCCN1CCOCC1,human Myoblast,,72 h,0.12 µM
CC(C)[C@H](N)C(=O)N1CCC[C@H]1B(O)O,TF-1,ATP luminescence,48 h,> 60 µM
O=C(O)c1ccc(NC(=O)c2cc3cc(Cl)ccc3[nH]2)cc1,SK-N-BE(2)-C,MTT,,21 µM
O=C(CNC(=O)c1cccc2ccccc12)Nc1ccccc1Oc1ccccc1,SK-N-AS,,,0.107 µM
O=C(c1cc(O)c(O)c(O)c1)c1cc2ccccc2o1,HEK-293T,ATP luminescence,24 h,1.3 mg/L
COC(=O)CN=c1scc(-c2ccccc2)n1-c1ccccc1[N+](=O)[O-],PANC-03-27,MTT,72 h,25.5 µM
COc1cccc(Oc2ccccc2NC(=O)CNC(=O)c2cccc3ccccc23)c1,SK-N-AS,,,0.125 µM
CC(=O)CC(=O)[c-]1cccc1.[Fe+2].c1cc[cH-]c1,PNT2,MTT,96 h,> 100 µM
O=C1/C(=C/c2cc(O)c(O)c(O)c2)Oc2ccccc21,HEK-293T,ATP luminescence,24 h,23 mg/L
Cc1cc(Nc2ncc(Cl)c(Nc3ccccc3S(=O)(=O)C(C)C)n2)c(OC(C)C)cc1C1CCNCC1,human Myoblast,,72 h,1.84 µM
C[C@H]1Oc2cc(cnc2N)-c2c(nn(C)c2C#N)CN(C)C(=O)c2ccc(F)cc21,A-431,,,> 10 µM
O=C(Nc1ccccc1CO)c1c[nH]c2ccc(Cl)cc12,SK-N-BE(2)-C,MTT,,13 µM
COc1cccc2c1C(=O)c1c(O)c3c(c(O)c1C2=O)C[C@@](O)(C(=O)CO)C[C@@H]3O[C@H]1C[C@H](N)[C@H](O)[C@H](C)O1,NCI-H292,WST-1,72 h,0.03 µM
Cc1cnc(NC2CCOCC2)nc1-n1cnc(C(=O)NC(CN)c2cc(F)cc(Cl)c2)c1 (centres unmarked),KM-H2,MTS,,2.6 µM
[Cl-].[Cl-].[Ti+4].c1cc[cH-]c1.c1cc[cH-]c1,HEK-293T,XTT,72 h,> 200 µM
Clc1ccc(-c2nc3ccccc3[nH]2)cc1Cl,HepG2,MTT,48 h,7.45 µM
COC(=O)CN=c1scc(-c2ccccc2)n1-c1ccccc1,PANC-03-27,MTT,72 h,72.2 µM
O=C(c1cc(O)c(O)c(O)c1)c1cc2cc(-c3ccc(CO)cc3)ccc2o1,HEK-293T,ATP luminescence,72 h,1 mg/L
CC[C@@H](C)[C@H](N)C(=O)N1Cc2ccccc2C1,TF-1,ATP luminescence,48 h,> 60 µM
CC1=CC(C)(C)N(Cc2ccccc2)c2ccc(O)cc21,Huh-7,MTT,72 h,16 µM
